Publication PMC11303703 (Scientific Reports, 2024)

How the values were obtained:
falcipain-2 = settings: read-out: IC50 against falcipain-2; cited from earlier work
P. falciparum W2 = settings: read-out: IC50 against P. falciparum W2; cultured malaria parasites; cited from earlier work
Trypanosoma brucei = settings: cited from earlier work
Cytotoxicity assay = assay type: cell-based; settings: human, HeLa cells
Outline: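 HeLa cells grown in DMEM with 5 mM L-glutamine, 10% FBS and penicillin/streptomycin/fungizone, then exposed to the test agent for 24 h in 96-well plates. A resazurin reagent was added and the resorufin formed by surviving cells was read by fluorescence (Ex 560/Em 590). Triplicate wells; emetine as positive control.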

T.b. brucei = assay: Trypanosoma brucei assay; assay type: cell-based; settings: 48 h, read-out: Antitrypanosomal IC50
Outline: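 In vitro T. b. brucei cultures in 96-well plates were exposed to the test agent for 48 h; the extract was screened at 25 µg/mL unless otherwise stated. Surviving parasites were counted by adding a resazurin reagent and reading resorufin fluorescence (Ex 560/Em 590). Pentamidine reference; triplicate wells; IC50 from dose-response data.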

HIV-1 IN = settings: by chelating the active site Mg2+ cofactor; cited from earlier work
[1] = DPPH radical scavenging assay; settings: 37 °C, 30 min, 517 nm, n = 3
Outline: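 Ethanolic DPPH (300 µM before mixing) was combined with test solution (0.5 mg/mL before mixing) and held at 37 °C for 30 min, then read at 517 nm. % radical scavenging was taken relative to a DMSO control. IC50 is the concentration removing 50% of the initial DPPH, fitted by kinetics software. N-acetyl-L-cysteine standard; 3 replicates.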

Q: Which IC50 (falcipain-2) does the source give for O=C(O)c1c(O)ccc(O)c1O [2,3,6-trihydroxy benzoic acid] here?
A: Its IC50 is 35.4 ± 22.4 µM.

Q: What about the IC50 (P. falciparum W2) of the same compound?
A: The IC50 was 16.5 ± 0.47 µM.

Q: For COC(=O)c1c(O)ccc(O)c1O [2,3,6-trihydroxy methyl benzoate], which IC50 (falcipain-2) is on record?
A: Its IC50 is 6.09 ± 0.87 µM.

Q: And the IC50 (P. falciparum W2)?
A: Its IC50 is 13 ± 1.63 µM.

Q: Which “activity against Trypanosoma brucei” value (Trypanosoma brucei) does the source give for epigallocatechin-3-gallate here?
A: The value was “active against Trypanosoma brucei”.

Q: With CC[C@H]1CN2CCc3cc(OC)c(OC)cc3[C@@H]2C[C@@H]1C[C@H]1NCCc2cc(OC)c(OC)cc21 [emetine] as the compound, how does the IC50 at 24 h (Cytotoxicity assay) read?
A: The IC50 at 24 h was 45 ± 10 nM.

Q: With N=C(N)c1ccc(OCCCCCOc2ccc(C(=N)N)cc2)cc1 [pentamidine] as the compound, how does the IC50 (T.b. brucei) read?
A: Its IC50 is 0.782 ± 0.006 nM.

Q: With COC(=O)c1cc(O)c(O)c(O)c1 [methyl gallate, Methyl gallate] as the compound, how does the “HIV-1 IN inhibition” value (HIV-1 IN) read?
A: The value was “inhibits HIV-1 IN”.

Q: With CC(=O)N[C@@H](CS)C(=O)O [N-acetyl-L-cysteine] as the compound, how does the “Antioxidant IC50” value [1] read?
A: The value was 0.0141 ± 0.0001 mg/mL.
